Source: ChEMBL document CHEMBL1240350, “In vitro activity of CEM-101 against Streptococcus pneumoniae and Streptococcus pyogenes with defined macrolide resistance mechanisms” (Antimicrob Agents Chemother, 2010)
Converted amounts (≈) assume the structure as drawn.

Experiments:
Streptococcus pneumoniae [1] = assay: Antibacterial activity against macrolide-resistant Streptococcus pneumoniae 3665 harboring mef(A) gene after 26 passages and 10 compound-free subculturing by retest method; assay type: functional
Streptococcus pneumoniae [2] = assay: Antibacterial activity against macrolide-susceptible Streptococcus pneumoniae 7127 harboring S20N mutation in L4 ribosomal protein and A105V mutation in L22 ribosomal protein after 16 passages and 10 compound-free subculturing by retest method; assay type: functional
Streptococcus pyogenes [3] = assay: Antibacterial activity against macrolide-resistant Streptococcus pyogenes 2094 harboring erm(A) gene after 5 passages and 10 compound-free subculturing by retest method
Streptococcus pyogenes [4] = assay: Antibacterial activity against macrolide-resistant Streptococcus pyogenes 2094 harboring erm(A) gene after 6 passages and 10 compound-free subculturing by retest method
Streptococcus pneumoniae [5] = assay: Antibacterial activity against Streptococcus pneumoniae harboring mutation in 23S rRNA after overnight incubation by agar dilution method; assay type: functional
Outline: (§1)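 Clinical isolates collected 1998–2008, with macrolide-resistance genes confirmed by PCR. MICs by agar dilution on Mueller-Hinton agar with 5% sheep blood. Inoculum 10^4 CFU/spot, incubated overnight at 35°C in ambient air. S. pneumoniae ATCC 49619 was the quality-control strain in every run.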

Streptococcus pneumoniae [6] = assay: Antibacterial activity against macrolide-resistant Streptococcus pneumoniae harboring erm(B) and mef(A) gene after overnight incubation by agar dilution method; assay type: functional
Outline: (§2)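 Agar dilution MICs on Mueller-Hinton agar with 5% sheep blood. Inoculum 10^4 CFU/spot, incubated overnight at 35°C in ambient air. Clinical S. pneumoniae or group A streptococcal isolates; resistance genotypes (erm(B), erm(A), mef(A)/mef(E)) were assigned by PCR. S. pneumoniae ATCC 49619 served as QC strain in each run. Range, MIC50 and MIC90 reported per phenotype group.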

Streptococcus pneumoniae [7] = assay: Antibacterial activity against macrolide-susceptible Streptococcus pneumoniae 1077 after 29 passages and 10 compound-free subculturing by retest method; assay type: functional
Streptococcus pneumoniae [8] = assay: Antibacterial activity against penicillin-resistant Streptococcus pneumoniae after overnight incubation by agar dilution method; assay type: functional
Outline: (§3)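 Agar dilution on Mueller-Hinton agar supplemented with 5% sheep blood. Inoculum 10^4 CFU/spot, incubated overnight at 35°C in ambient air. Test strains were clinical pneumococcal isolates. S. pneumoniae ATCC 49619 was included as the quality control strain in each run. MIC range, MIC50 and MIC90 were reported for each susceptibility category.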

Streptococcus pyogenes [9] = assay: Antibacterial activity against macrolide-resistant Streptococcus pyogenes 2011 harboring mef(A) gene after overnight incubation by agar dilution method
Streptococcus pneumoniae [10] = assay: Antibacterial activity against macrolide-resistant Streptococcus pneumoniae 3009 harboring mutation in 23S rRNA after 20 passages and 10 compound-free subculturing by retest method; assay type: functional
Streptococcus pneumoniae [11] = assay: Antibacterial activity against quinolone-resistant Streptococcus pneumoniae after overnight incubation by agar dilution method; assay type: functional; outline: as §3
Streptococcus pneumoniae [12] = assay: Antibacterial activity against macrolide-susceptible Streptococcus pneumoniae 1077 after 15 passages and 10 compound-free subculturing by retest method; assay type: functional
Streptococcus pneumoniae [13] = assay: Antibacterial activity against macrolide-susceptible Streptococcus pneumoniae 1077 after 43 passages and 10 compound-free subculturing by retest method; assay type: functional
Streptococcus pneumoniae [14] = assay: Antibacterial activity against macrolide-resistant Streptococcus pneumoniae 3009 harboring mutation in 23S rRNA after overnight incubation by agar dilution method; assay type: functional
Streptococcus pneumoniae [15] = assay: Antibacterial activity against macrolide-resistant Streptococcus pneumoniae 1635 harboring erm(A) gene after 49 passages and 10 compound-free subculturing by retest method; assay type: functional
Outline: (§4)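 Multistep selection by daily serial passage in subinhibitory drug concentrations. Medium was cation-adjusted Mueller-Hinton broth plus 5% lysed horse blood. Each day the next inoculum came from the tube 1–2 dilutions below the MIC whose turbidity matched the growth control, for up to 50 days. Clone MICs by CLSI macrodilution; identity to the parent confirmed by SmaI PFGE.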

Streptococcus pneumoniae [16] = assay: Antibacterial activity against macrolide-resistant Streptococcus pneumoniae 1635 harboring erm(A) gene after 32 passages and 10 compound-free subculturing by retest method; assay type: functional; outline: as §4
Streptococcus pneumoniae [17] = assay: Antibacterial activity against Streptococcus pneumoniae harboring mutation in L4 ribosomal protein after overnight incubation by agar dilution method; assay type: functional; outline: as §1
Streptococcus pyogenes [18] = assay: Antibacterial activity against macrolide-susceptible Streptococcus pyogenes 2132 after 28 passages and 10 compound-free subculturing by retest method
Streptococcus pneumoniae [19] = assay: Antibacterial activity against Streptococcus pneumoniae harboring erm(B) and mef(A) gene after overnight incubation by agar dilution method; assay type: functional; outline: as §1
Streptococcus pyogenes [20] = assay: Antibacterial activity against macrolide-resistant Streptococcus pyogenes harboring erm(B) gene after overnight incubation by agar dilution method; assay type: functional; outline: as §2
Streptococcus pyogenes [21] = assay: Antibacterial activity against Streptococcus pyogenes harboring mutation in L4 ribosomal protein after overnight incubation by agar dilution method; assay type: functional; outline: as §1
Streptococcus pyogenes [22] = assay: Antibacterial activity against macrolide-susceptible Streptococcus pyogenes after overnight incubation by agar dilution method; assay type: functional
Outline: (§5)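 Agar dilution on Mueller-Hinton agar supplemented with 5% sheep blood, inoculum 10^4 CFU/spot, read after overnight incubation at 35°C in ambient air. Clinical isolates with defined genotypes; S. pneumoniae ATCC 49619 quality control strain included in each run. MIC50/MIC90 are MICs inhibiting 50% and 90% of isolates.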

Streptococcus pneumoniae [23] = assay: Antibacterial activity against macrolide-resistant Streptococcus pneumoniae 2686 harboring mutation in L4 ribosomal protein after 14 passages and 10 compound-free subculturing by retest method; assay type: functional
Streptococcus pyogenes [24] = assay: Antibacterial activity against macrolide-susceptible Streptococcus pyogenes 2132 after 50 passages following overnight incubation by agar dilution method
Streptococcus pneumoniae [25] = assay: Antibacterial activity against penicillin-intermediate Streptococcus pneumoniae after overnight incubation by agar dilution method; assay type: functional; outline: as §5
Streptococcus pyogenes [26] = assay: Antibacterial activity against macrolide-resistant Streptococcus pyogenes 2011 harboring mef(A) gene after 35 passages and 10 compound-free subculturing by retest method
Streptococcus pyogenes [27] = assay: Antibacterial activity against macrolide-resistant Streptococcus pyogenes 2368 harboring erm(B) gene after 18 passages and 10 compound-free subculturing by retest method
Streptococcus pneumoniae [28] = assay: Antibacterial activity against macrolide-resistant Streptococcus pneumoniae 3665 harboring mef(A) gene after 14 passages and 10 compound-free subculturing by retest method; assay type: functional; details: Streptococcus pneumoniae, 3665; read-out: MIC
Streptococcus pneumoniae [29] = assay: Antibacterial activity against macrolide-resistant Streptococcus pneumoniae 24 harboring erm(B) gene after overnight incubation by agar dilution method; assay type: functional
Streptococcus pneumoniae [30] = assay: Antibacterial activity against macrolide-susceptible Streptococcus pneumoniae 7127 harboring S20N mutation in L4 ribosomal protein and A105V mutation in L22 ribosomal protein after overnight incubation by agar dilution method; assay type: functional
Streptococcus pneumoniae [31] = assay: Antibacterial activity against macrolide-resistant Streptococcus pneumoniae 1076 harboring erm(B) and mef(A) gene after 18 passages and 10 compound-free subculturing by retest method; assay type: functional; outline: as §4
Streptococcus pyogenes [32] = assay: Antibacterial activity against macrolide-resistant Streptococcus pyogenes 237 harboring mutation in L4 ribosomal protein after 50 passages following overnight incubation by agar dilution method

SMILES: CCC[C@@H]1C[C@@H](C(=O)N[C@@H]([C@H]2O[C@H](SC)[C@H](O)[C@@H](O)[C@H]2O)[C@H](C)Cl)N(C)C1 [CLINDAMYCIN]
- MIC (Streptococcus pneumoniae [1]): 0.03 µg/mL (≈ 0.0706 µM)
- MIC (Streptococcus pneumoniae [2]): 0.03 µg/mL (≈ 0.0706 µM)
- MIC (Streptococcus pyogenes [3]): 0.06 µg/mL (≈ 0.141 µM)
- MIC (Streptococcus pyogenes [4]): 0.06 µg/mL (≈ 0.141 µM)
- MIC (Streptococcus pneumoniae [5]): 0.03 µg/mL (≈ 0.0706 µM)
- MIC50 (Streptococcus pneumoniae [6]): 0.06 µg/mL (≈ 0.141 µM)
- MIC (Streptococcus pneumoniae [7]): 4 µg/mL (≈ 9.41 µM)
- MIC50 (Streptococcus pneumoniae [8]): 0.06 µg/mL (≈ 0.141 µM)
- MIC (Streptococcus pyogenes [9]): 0.06 µg/mL (≈ 0.141 µM)
- MIC (Streptococcus pneumoniae [10]): 1 µg/mL (≈ 2.35 µM)
- MIC50 (Streptococcus pneumoniae [11]): 0.03 µg/mL (≈ 0.0706 µM)
- MIC90 (Streptococcus pneumoniae [11]): 64 µg/mL (≈ 151 µM)
- MIC (Streptococcus pneumoniae [12]): 8 µg/mL (≈ 18.8 µM)
- MIC (Streptococcus pneumoniae [13]): 0.03 µg/mL (≈ 0.0706 µM)
- MIC (Streptococcus pneumoniae [14]): 1 µg/mL (≈ 2.35 µM)
- MIC (Streptococcus pneumoniae [15]): 0.25 µg/mL (≈ 0.588 µM)
- MIC (Streptococcus pneumoniae [16]): 0.03 µg/mL (≈ 0.0706 µM)
- MIC50 (Streptococcus pneumoniae [17]): 0.06 µg/mL (≈ 0.141 µM)
- MIC90 (Streptococcus pneumoniae [17]): 0.125 µg/mL (≈ 0.294 µM)
- MIC (Streptococcus pyogenes [18]): 0.03 µg/mL (≈ 0.0706 µM)
- MIC50 (Streptococcus pneumoniae [19]): 0.06 µg/mL (≈ 0.141 µM)
- MIC50 (Streptococcus pyogenes [20]): > 64 µg/mL
- MIC90 (Streptococcus pyogenes [20]): > 64 µg/mL
- MIC (Streptococcus pyogenes [21]): 0.06 µg/mL (≈ 0.141 µM)
- MIC50 (Streptococcus pyogenes [22]): 0.06 µg/mL (≈ 0.141 µM)
- MIC90 (Streptococcus pyogenes [22]): 0.06 µg/mL (≈ 0.141 µM)
- MIC (Streptococcus pneumoniae [23]): 0.03 µg/mL (≈ 0.0706 µM)
- MIC (Streptococcus pyogenes [24]): 0.06 µg/mL (≈ 0.141 µM)
- MIC50 (Streptococcus pneumoniae [25]): 0.125 µg/mL (≈ 0.294 µM)
- MIC90 (Streptococcus pneumoniae [25]): > 64 µg/mL
- MIC (Streptococcus pyogenes [26]): 0.06 µg/mL (≈ 0.141 µM)
- MIC (Streptococcus pyogenes [27]): > 64 µg/mL
- MIC (Streptococcus pneumoniae [28]): 0.03 µg/mL (≈ 0.0706 µM)
- MIC (Streptococcus pneumoniae [29]): > 64 µg/mL
- MIC (Streptococcus pneumoniae [30]): 0.03 µg/mL (≈ 0.0706 µM)
- MIC (Streptococcus pneumoniae [31]): > 64 µg/mL

SMILES: CC[C@H]1OC(=O)[C@H](C)[C@@H](O[C@H]2C[C@@](C)(OC)[C@@H](O)[C@H](C)O2)[C@H](C)[C@@H](O[C@@H]2O[C@H](C)C[C@H](N(C)C)[C@H]2O)[C@](C)(O)C[C@@H](C)CN(C)[C@H](C)[C@@H](O)[C@]1(C)O [AZITHROMYCIN]
- MIC (Streptococcus pneumoniae [1]): 8 µg/mL (≈ 10.7 µM)
- MIC (Streptococcus pneumoniae [2]): 0.06 µg/mL (≈ 0.0801 µM)
- MIC (Streptococcus pyogenes [3]): > 64 µg/mL
- MIC (Streptococcus pyogenes [4]): > 64 µg/mL
- MIC (Streptococcus pneumoniae [5]): 32 µg/mL (≈ 42.7 µM)
- MIC (Streptococcus pneumoniae [7]): > 64 µg/mL
- MIC (Streptococcus pyogenes [9]): 4 µg/mL (≈ 5.34 µM)
- MIC (Streptococcus pneumoniae [10]): > 64 µg/mL
- MIC50 (Streptococcus pneumoniae [11]): 0.125 µg/mL (≈ 0.167 µM)
- MIC (Streptococcus pneumoniae [12]): > 64 µg/mL
- MIC (Streptococcus pneumoniae [13]): 0.03 µg/mL (≈ 0.0401 µM)
- MIC (Streptococcus pneumoniae [14]): > 64 µg/mL
- MIC (Streptococcus pneumoniae [15]): > 64 µg/mL
- MIC (Streptococcus pneumoniae [16]): 4 µg/mL (≈ 5.34 µM)
- MIC (Streptococcus pyogenes [18]): 1 µg/mL (≈ 1.34 µM)
- MIC50 (Streptococcus pyogenes [20]): > 64 µg/mL
- MIC90 (Streptococcus pyogenes [20]): > 64 µg/mL
- MIC (Streptococcus pyogenes [21]): 2 µg/mL (≈ 2.67 µM)
- MIC50 (Streptococcus pyogenes [22]): 0.125 µg/mL (≈ 0.167 µM)
- MIC90 (Streptococcus pyogenes [22]): 0.25 µg/mL (≈ 0.334 µM)
- MIC (Streptococcus pneumoniae [23]): > 64 µg/mL
- MIC50 (Streptococcus pneumoniae [25]): > 64 µg/mL
- MIC90 (Streptococcus pneumoniae [25]): > 64 µg/mL
- MIC (Streptococcus pyogenes [26]): 16 µg/mL (≈ 21.4 µM)
- MIC (Streptococcus pyogenes [32]): 8 µg/mL (≈ 10.7 µM)
- MIC (Streptococcus pyogenes [27]): > 64 µg/mL
- MIC (Streptococcus pneumoniae [29]): > 64 µg/mL
- MIC (Streptococcus pneumoniae [30]): 0.06 µg/mL (≈ 0.0801 µM)
- MIC (Streptococcus pneumoniae [31]): > 64 µg/mL
